The target in experiment [1] is T1, Retinoic acid receptor gamma (Homo sapiens) (UniProt P13631).
T1 sequence (whole entry): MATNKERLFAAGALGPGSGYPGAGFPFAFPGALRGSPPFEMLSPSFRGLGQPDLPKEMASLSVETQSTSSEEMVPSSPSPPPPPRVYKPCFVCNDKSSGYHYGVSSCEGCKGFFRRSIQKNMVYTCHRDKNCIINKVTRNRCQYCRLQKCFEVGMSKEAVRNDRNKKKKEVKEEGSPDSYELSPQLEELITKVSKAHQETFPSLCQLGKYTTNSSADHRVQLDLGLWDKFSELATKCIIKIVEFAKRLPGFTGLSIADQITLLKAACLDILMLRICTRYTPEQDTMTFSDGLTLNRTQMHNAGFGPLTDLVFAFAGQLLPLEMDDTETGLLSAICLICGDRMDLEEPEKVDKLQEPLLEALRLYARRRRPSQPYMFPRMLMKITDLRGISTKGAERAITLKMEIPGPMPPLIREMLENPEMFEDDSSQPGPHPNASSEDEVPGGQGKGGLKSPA
As to the kind of experiment: Percent transcriptional activation relative to ATRA in CV-1 cells expressing Retinoic acid receptor RAR gamma. The format is functional, cell-based. In a few lines: (§1)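 Cotransfection transactivation assay in CV-1 cells. Full dose-response curves ran from 10^-12 to 10^-5 M. Efficacy is expressed as percent of the ATRA response, with ATRA set at 100%. Values are mean ± SEM of at least three separate experiments, each with triplicate determinations.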

Experiment [2] concerns the target T2, Retinoic acid receptor alpha (Homo sapiens) (UniProt P10276).
T2 sequence (whole entry): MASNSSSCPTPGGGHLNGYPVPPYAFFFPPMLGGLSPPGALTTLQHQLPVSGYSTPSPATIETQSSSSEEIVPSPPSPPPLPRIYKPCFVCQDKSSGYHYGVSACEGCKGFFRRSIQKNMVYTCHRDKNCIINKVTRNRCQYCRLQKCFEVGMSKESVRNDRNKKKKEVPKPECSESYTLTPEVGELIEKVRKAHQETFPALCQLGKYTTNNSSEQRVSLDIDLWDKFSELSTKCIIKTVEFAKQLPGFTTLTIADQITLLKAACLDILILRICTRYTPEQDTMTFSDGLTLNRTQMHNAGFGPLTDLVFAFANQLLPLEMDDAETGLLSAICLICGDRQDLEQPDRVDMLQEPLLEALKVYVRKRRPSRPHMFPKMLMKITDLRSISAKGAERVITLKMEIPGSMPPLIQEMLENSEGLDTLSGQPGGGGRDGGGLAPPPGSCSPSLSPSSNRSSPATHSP
The experiment can be described thus: Percent transcriptional activation relative to ATRA in CV-1 cells expressing Retinoic acid receptor RAR alpha. In kind it is functional, cell-based. In outline:
as §1

In experiment [3] the target is T3, Retinoic acid receptor RXR-beta (Homo sapiens) (UniProt P28702).
T3 sequence (whole entry): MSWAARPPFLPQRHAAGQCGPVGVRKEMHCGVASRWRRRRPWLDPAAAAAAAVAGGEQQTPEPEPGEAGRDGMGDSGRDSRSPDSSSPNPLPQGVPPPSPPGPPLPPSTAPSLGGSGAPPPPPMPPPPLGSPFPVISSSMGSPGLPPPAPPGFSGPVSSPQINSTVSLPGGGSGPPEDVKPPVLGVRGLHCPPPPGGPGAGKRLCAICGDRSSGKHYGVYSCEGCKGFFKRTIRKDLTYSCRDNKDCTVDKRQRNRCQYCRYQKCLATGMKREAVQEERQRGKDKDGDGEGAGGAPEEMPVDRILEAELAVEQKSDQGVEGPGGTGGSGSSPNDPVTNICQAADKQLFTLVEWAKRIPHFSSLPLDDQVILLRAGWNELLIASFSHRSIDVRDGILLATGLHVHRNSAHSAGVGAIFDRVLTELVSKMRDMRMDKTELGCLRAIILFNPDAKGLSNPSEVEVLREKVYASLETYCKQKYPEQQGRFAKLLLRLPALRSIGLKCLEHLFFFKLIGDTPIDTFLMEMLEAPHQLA
As to the kind of experiment: Percent transcriptional activation relative to ATRA in CV-1 cells expressing Retinoid X receptor RXR beta. In kind it is functional, cell-based. In a few lines: as §1

Experiment [4] has as its target T4, Retinoic acid receptor RXR-beta (Homo sapiens, UniProt P28702).
T4 sequence (P28702 whole entry): T3 sequence (whole entry)
As to the kind of experiment: Inhibition of [3H]9-cis-RA binding to Retinoid X receptor RXR beta.

In experiment [5] the target is T5, Retinoic acid receptor alpha (Homo sapiens, UniProt P10276).
T5 sequence (P10276 whole entry): T2 sequence (whole entry)
The experiment can be described thus: Transcriptional activation in CV-1 cells expressing Retinoic acid receptor RAR alpha. The format is functional, cell-based.

Experiment [6] deals with T5, Retinoic acid receptor alpha. As to the kind of experiment: Inhibition of [3H]ATRA binding to Retinoic acid receptor RAR alpha.
The target of experiment [7] is T6, Retinoic acid receptor RXR-alpha (Homo sapiens, UniProt P19793).
T6 sequence (P19793 whole entry): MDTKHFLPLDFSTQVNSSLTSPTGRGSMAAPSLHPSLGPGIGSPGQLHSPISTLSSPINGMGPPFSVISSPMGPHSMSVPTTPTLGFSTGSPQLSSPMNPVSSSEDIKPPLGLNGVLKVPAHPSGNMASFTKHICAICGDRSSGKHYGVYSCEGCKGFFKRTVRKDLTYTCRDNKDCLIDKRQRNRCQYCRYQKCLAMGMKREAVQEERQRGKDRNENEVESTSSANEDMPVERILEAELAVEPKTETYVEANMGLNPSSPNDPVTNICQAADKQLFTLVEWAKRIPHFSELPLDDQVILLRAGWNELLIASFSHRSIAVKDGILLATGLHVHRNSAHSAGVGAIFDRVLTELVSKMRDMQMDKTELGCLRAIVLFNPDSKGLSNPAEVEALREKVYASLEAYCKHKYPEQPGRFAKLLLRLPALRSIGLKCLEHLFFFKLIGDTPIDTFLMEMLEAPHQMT
As to the kind of experiment: Transcriptional activation in CV-1 cells expressing Retinoid X receptor RXR alpha. The format is functional, cell-based.

For experiment [8], the target named is T4, Retinoic acid receptor RXR-beta. As to the kind of experiment: Transcriptional activation in CV-1 cells expressing Retinoid X receptor RXR beta. The format is functional, cell-based.
The target of experiment [9] is T7, Retinoic acid receptor RXR-gamma (Homo sapiens, UniProt P48443).
T7 sequence (P48443 whole entry): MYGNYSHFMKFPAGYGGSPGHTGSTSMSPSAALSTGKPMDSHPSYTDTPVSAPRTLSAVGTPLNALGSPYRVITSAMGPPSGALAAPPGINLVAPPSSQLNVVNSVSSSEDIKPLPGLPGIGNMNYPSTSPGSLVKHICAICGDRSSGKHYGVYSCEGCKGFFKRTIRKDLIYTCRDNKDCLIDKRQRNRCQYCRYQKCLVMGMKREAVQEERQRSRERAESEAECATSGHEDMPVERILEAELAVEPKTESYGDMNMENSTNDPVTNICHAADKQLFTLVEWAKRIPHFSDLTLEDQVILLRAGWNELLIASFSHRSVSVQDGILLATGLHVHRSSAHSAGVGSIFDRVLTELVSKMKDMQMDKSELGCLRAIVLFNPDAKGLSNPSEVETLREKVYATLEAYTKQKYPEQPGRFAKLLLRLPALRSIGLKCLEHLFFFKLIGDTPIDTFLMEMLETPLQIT
The experiment can be described thus: Transcriptional activation in CV-1 cells expressing Retinoid X receptor RXR gamma. The format is functional, cell-based.

Experiment [10] has as its target T8, Retinoic acid receptor beta (Homo sapiens, UniProt P10826).
T8 sequence (P10826 whole entry): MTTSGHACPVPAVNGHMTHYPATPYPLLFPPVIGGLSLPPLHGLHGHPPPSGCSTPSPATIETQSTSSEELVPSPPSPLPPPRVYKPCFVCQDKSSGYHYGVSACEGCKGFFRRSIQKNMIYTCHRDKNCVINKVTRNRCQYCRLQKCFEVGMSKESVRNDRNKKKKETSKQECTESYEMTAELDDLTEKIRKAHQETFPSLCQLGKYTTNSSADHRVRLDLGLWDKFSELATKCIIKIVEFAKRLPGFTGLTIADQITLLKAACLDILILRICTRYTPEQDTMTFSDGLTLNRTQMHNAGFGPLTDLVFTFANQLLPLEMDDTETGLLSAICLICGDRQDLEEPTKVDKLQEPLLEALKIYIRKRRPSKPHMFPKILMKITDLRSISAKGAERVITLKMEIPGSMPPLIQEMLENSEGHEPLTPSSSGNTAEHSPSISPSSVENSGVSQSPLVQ
The experiment can be described thus: Transcriptional activation in CV-1 cells expressing Retinoic acid receptor RAR beta. In kind it is functional, cell-based.

Experiment [11] has as its target T6, Retinoic acid receptor RXR-alpha. The experiment can be described thus: Inhibition of [3H]9-cis-RA binding to Retinoid X receptor RXR alpha.
The target in experiment [12] is T7, Retinoic acid receptor RXR-gamma. The experiment can be described thus: Inhibition of [3H]9-cis-RA binding to Retinoid X receptor RXR gamma.
For experiment [13], the target named is T8, Retinoic acid receptor beta. The experiment can be described thus: Inhibition of [3H]ATRA binding to Retinoic acid receptor RAR beta.
For experiment [14], the target named is T6, Retinoic acid receptor RXR-alpha. As to the kind of experiment: Transcriptional activation in CV-1 cells expressing Retinoid X receptor RXR alpha; Not active. The format is functional, cell-based.
The target of experiment [15] is T7, Retinoic acid receptor RXR-gamma. As to the kind of experiment: Transcriptional activation in CV-1 cells expressing Retinoid X receptor RXR gamma; Not active. In kind it is functional, cell-based.

From ChEMBL document CHEMBL1129042, “Discovery of novel retinoic acid receptor agonists having potent antiproliferative activity in cervical cancer cells” (J Med Chem, 1996) come the findings set out here.

For `CC1=C(/C=C/C(C)=C/C=C/C(C)=C/C(=O)O)C(C)(C)CCC1`, the Efficacy in experiment [1], in experiment [2] and in experiment [3] was 100% each time.
For the molecule `CC1=C(/C=C/C(C)=C\C=C\C(C)=C\C(=O)O)C(C)(C)CCC1`, the Efficacy in experiment [1] turned out to be 93%; in experiment [2], 81%; in experiment [3] it was 128%.
Take `CC(/C=C/C=C(\C)c1cc(C(C)(C)C)cc(C(C)(C)C)c1)=C\C(=O)O` (stereo in doubt; form 1) [listing 1 of 2 here]: the Ki in experiment [4] was determined as 10.2 nM; in experiment [6], 63.5 nM; in [11] it was 4.6 nM; in experiment [12] it was 9.3 nM; in experiment [13], 90 nM. Further, the EC50 in experiment [5] was determined as 65 nM; in experiment [7] it was 134 nM; in [8], 87 nM; in [9], 77 nM; in [10], 24 nM.
As to `CC(/C=C/C=C(\C)c1cc(C(C)(C)C)cc(C(C)(C)C)c1)=C\C(=O)O` (stereo in doubt; form 1) [listing 2 of 2 here], the Efficacy in experiment [1] was 58%; in experiment [2], 39%; in [3], 27%.
Turning to `CC(/C=C/C=C(\C)c1cc(C(C)(C)C)cc(C(C)(C)C)c1)=C\C(=O)O` (stereo in doubt; form 2) [listing 1 of 2 here], the Ki in experiment [4] was 560 nM; in experiment [6] it was 1.1 nM; in [11], 223 nM; in experiment [12], 320 nM; in experiment [13], 0.7 nM. Moreover, the EC50 result in [8] is “Not Active”; in [10] it was 2.2 nM; in experiment [14], “Not Active”; in [15], “Not Active”.
As for `CC(/C=C/C=C(\C)c1cc(C(C)(C)C)cc(C(C)(C)C)c1)=C\C(=O)O` (stereo in doubt; form 2) [listing 2 of 2 here], the Efficacy in experiment [1] was determined as 48%; in [2] it was 31%.

The Ki is a dissociation constant, usually derived from enzyme kinetics or from competition with a known ligand. As a reminder, the EC50 is the concentration at which the effect is half-maximal. A low value points to an effect from little substance.
